Activity calls are given as the source filed them. No cut-off for these calls is given here.
Assays:
Influenza A virus [1] = experiment: Antiviral activity against Influenza A virus A/WSN/33(H1N1)-PB2-Nanoluc virus infected in human A549 cells assessed as decrease in Nano-luc pretreated for 2 hr followed viral infection incubated for 24 hrs by Nano-Glo luminescence assay; format: functional, organism-based; conditions: A/WSN/1933(H1N1)
In short: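 A549 cells were treated with a range of compound concentrations for 2 h, then infected with WSN-PB2-Nanoluc (NanoLuc fused to PB2) at MOI 0.02 for 24 h. Cells were lysed in Renilla lysis buffer and luminescence read with Nano-Glo substrate on equal lysate volumes. IC50 was derived from the dose-response.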

A549 = experiment: Cytotoxicity against human A549 cells by MTT assay; format: cell-based
In short: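 MTT assay run according to the manufacturer's instructions, concurrently with NP immunostaining of infected A549 cultures.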

[2] = Selectivity index, ratio of CC50 for human A549 cells to IC50 for antiviral activity against Influenza A virus A/WSN/33(H1N1) infected in human A549 cells; format: toxicity, cell-based; conditions: read-out: Selectivity Index
In short: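 Ratio of CC50 to IC50. IC50 came from A549 cells pretreated 2 h with compound, then infected 24 h with WSN-PB2-Nanoluc at MOI 0.02 and read by Nano-Glo luminescence. CC50 was measured by CellTiter-Glo.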

Influenza A virus [3] = experiment: Antiviral activity against Influenza A virus A/California/07/2009 (HIN1) infected in human A549 cells assessed as reduction in infected cells up to 25 uM pretreated for 1 hr; format: functional, organism-based; conditions: A/California/07/2009(H1N1), dose microM <=25, time 1.0 hrs
Influenza A virus [4] = experiment: Antiviral activity against Influenza A virus A/WSN/33(H1N1) infected in human A549 cells assessed as viral replication measured after 24 hrs by immunofluorescence microscopy; format: functional, organism-based; conditions: A/WSN/1933(H1N1); for IC50: A549, 24 h; for IC90: A549, time 24 hrs
In short: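 A549 cells were infected with A/WSN/33 at MOI 0.01 for 24 h, then fixed in 4% formaldehyde and permeabilized with 0.1% Triton X-100. They were immunostained for NP with an Alexa-488 secondary plus DAPI and imaged on an image cytometer. Percent infection = NP-positive cells divided by total cells.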

Influenza A virus [5] = experiment: Antiviral activity against Influenza A virus A/Wyoming/03/2003 (H3N2) infected in human A549 cells assessed as reduction in infected cells up to 25 uM pretreated for 1 hr; format: functional, organism-based; conditions: dose microM <=25, time 1.0 hrs

Row | Compound | IC50 (Influenza A virus [1]) [µM] | CC10 (A549) [µM] | selectivity ratio [2] | CC50 (A549) [µM] | Activity (Influenza A virus [3]) | IC50 (Influenza A virus [4]) [µM] | IC90 (Influenza A virus [4]) [µM] | Activity (Influenza A virus [5])
1 | C#CCN(c1cccc(N=[N+]=[N-])c1)S(=O)(=O)c1cc(Cl)ccc1Cl | 136 | > 25 |  |  |  |  |  | 
2 | CCN(c1ccc(F)cc1F)S(=O)(=O)c1cc(Cl)ccc1Cl |  | > 5 | > 96 | > 5 | Active | 0.052 | 0.9 | inactive
3 | C#CCCC1(CCN(c2ccc(Cl)cc2C)S(=O)(=O)c2cc(Cl)ccc2Cl)N=N1 | > 5 | > 25 |  |  |  |  |  | 
4 | CCN(c1ccc(Cl)cc1C)S(=O)(=O)c1cc(Cl)ccc1Cl |  | > 5 | > 147 | > 5 | Active | 0.034 | 0.5 | Active
5 | O=S(=O)(c1cc(Cl)ccc1Cl)N1CCCc2cc(Cl)ccc21 | > 5 | > 5 |  |  |  |  |  | 
6 | O=S(=O)(c1cc(Cl)ccc1Cl)N1CCc2cc(Cl)ccc21 | > 5 | > 5 |  |  |  |  |  | 
7 | C#CCCC1(CCOC(=O)Cc2ccc(N(CC)S(=O)(=O)c3cc(Cl)ccc3Cl)cc2)N=N1 | > 5 | > 25 |  |  |  |  |  | 
8 | CCN(C(=O)c1cc(Cl)ccc1Cl)c1ccc(Cl)cc1C | > 5 | > 5 |  |  |  |  |  | 

From ChEMBL document CHEMBL4825712
